High-throughput results as filed in PubChem BioAssay.
DENV2 CPE rescue – protects cells from dengue virus 2 cytopathic effect; CPE inhibition, % at 9.99 µM; hit rate 1.7% among 350,000; DENV2-infected cells, cytopathic effect rescue, plate reader; in the data active = CPE inhibition above about 20%, passing the limit was not always enough; inconclusive = no clear call, values can overlap the other calls; tested in BHK-21 cells
S100A4 inh HTS – inhibitors of human S100A4 binding to myosin IIA peptide; P26447; hit rate 0.14% among 360,000; inhibition, % at 10.7 µM; S100A4/TAMRA-MyoIIA peptide fluorescence polarization;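 active = mean inhibition of at least 70% across replicates, with every replicate also reaching that level; inconclusive = mean inhibition reaches 70% but some replicates fall short; inactive = mean inhibition below 70%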
Target sequence (P26447 whole entry, looked up): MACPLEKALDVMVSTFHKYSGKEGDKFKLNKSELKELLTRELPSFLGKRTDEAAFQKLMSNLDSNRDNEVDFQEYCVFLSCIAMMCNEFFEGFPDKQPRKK
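Compound dosing: one dose per compound; test system: human S100A4 monomer with TAMRA-labelled myosin IIA peptide; probe or stimulus: TAMRA-labelled myosin IIA heavy-chain peptide probe, 5 nM; medium: HEPES buffer with Ca2+, pH 7.2; schedule: 5 min incubation before reading; benchmarks: neutral control DMSO, positive control TFP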
CaV13 FRET inh – Disruptors of the CACNA1D IQ motif to Ca2+-dependent inactivation inhibitor domain association, primary screening, Förster resonance energy transfer in intact living … | HEK cells, CFP/YFP FRET ICDI-IQ, plate reader, 10 min; percent FRET-ratio fall versus neutral wells | inhibition, % at 12.3 µM | hit rate 0.098% among 340,000 | AID 743397;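 active = mean replicate inhibition of at least 30% and at least 1% of replicates passing that level; inconclusive = only one of the two criteria is met; inactive = neither criterion is met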
SIRT5 block – sirtuin-5 (human) deacylase inhibition; Q9NXA8; inhibition, % at 15 µM; Purified SirT5, succinyl-peptide AMC, trypsin-coupled fluorescence; hit rate 1.1% among 330,000; in the data active = inhibition above about 15%; inconclusive = no clear call, values can overlap the other calls
Target sequence (Q9NXA8 whole entry, looked up): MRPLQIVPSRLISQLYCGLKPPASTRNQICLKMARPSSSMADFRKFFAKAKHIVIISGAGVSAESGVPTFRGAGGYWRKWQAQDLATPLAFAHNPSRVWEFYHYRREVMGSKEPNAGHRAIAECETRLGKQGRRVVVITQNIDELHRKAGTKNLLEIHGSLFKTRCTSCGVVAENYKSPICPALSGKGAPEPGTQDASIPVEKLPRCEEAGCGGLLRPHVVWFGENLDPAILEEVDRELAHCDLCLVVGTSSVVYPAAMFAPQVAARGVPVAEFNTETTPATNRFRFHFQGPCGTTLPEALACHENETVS
MLL AF4-AF9 inh – MLL-AF4/AF9 protein interaction inhibition | P42568 | AlphaScreen, biotin-AF4 peptide binding to FLAG-AF9 | inhibition, % at 10 µM | hit rate 0.47% among 350,000 | AID 651704;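 active = every replicate reaching a set inhibition limit, whatever the replicate mean, cut at about 25% in these data; inconclusive = mean inhibition reaches that limit but some replicates miss it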
Large screens that a line does not name were inactive; ! = repeats disagree. Hits are enriched below; roughly 2.7% of the tested compounds scored in any of these assays.

COC(=O)c1cc2ccsc2n1Cc1ccccc1F	DENV2 CPE rescue 113 (no result: SIRT5 block)
CC(C)NC(=O)N(C)C[C@@H]1Oc2c(NC(=O)C3CCOCC3)cccc2C(=O)N([C@@H](C)CO)C[C@@H]1C	none (no result: CaV13 FRET inh)
N#C[C@H]1[C@@H](c2ccc(C#CC3CCCC3)cc2)[C@@H](CO)N1S(=O)(=O)c1ccccc1	none (no result: CaV13 FRET inh)
C[C@H]1CN([C@@H](C)CO)C(=O)c2cc(NC(=O)Nc3ccccc3)ccc2O[C@H]1CN(C)Cc1ccncc1	DENV2 CPE rescue inconclusive (no result: CaV13 FRET inh)
CCC(C)[C@H](NC(=O)[C@@H]1Cc2ccccc2CN1)C(=O)NCc1ccc(C)cc1 (some centres not stated)	DENV2 CPE rescue 92
C[C@@H]1CCCCO[C@@H](CN(C)C(=O)C2CCCCC2)[C@H](C)CN([C@@H](C)CO)C(=O)c2cc(NC(=O)c3ccncc3)ccc2O1	SIRT5 block 16.7 (no result: CaV13 FRET inh)
C[C@@H]1CN([C@@H](C)CO)C(=O)c2cccc(NC(=O)Nc3ccc4c(c3)OCO4)c2O[C@@H]1CN(C)CC1CC1	MLL AF4-AF9 inh 25 (no result: CaV13 FRET inh, SIRT5 block)
CON(C)C(=O)/C=C/CCCCNC(=O)OC(C)(C)C	DENV2 CPE rescue 37, MLL AF4-AF9 inh inconclusive (no result: SIRT5 block)
COc1ccccc1Nc1ncnc2c1c(C)c(C)n2CCCN(C)C	DENV2 CPE rescue 42
COc1ccc(-c2ccc(Nc3ccc(C(=O)N4CCOCC4)cc3)nn2)cc1OC	none (no result: DENV2 CPE rescue, S100A4 inh HTS, SIRT5 block, MLL AF4-AF9 inh)
COc1ccc(NC(=O)Nc2ccc3c(c2)[C@@H]2C[C@H](CC(=O)N4CCOCC4)O[C@H](CO)[C@@H]2O3)cc1	none (no result: S100A4 inh HTS, CaV13 FRET inh, SIRT5 block, MLL AF4-AF9 inh)
COc1ccc(-c2ccc(NCCN3CCOCC3)nn2)cc1OC	SIRT5 block 15.6
Cc1ccc(S(=O)(=O)Nc2ccc3c(c2)C(=O)N([C@H](C)CO)C[C@H](C)[C@@H](CN(C)Cc2ccc(C(=O)Nc4ccccc4N)cc2)O3)cc1	DENV2 CPE rescue 20.2 (no result: CaV13 FRET inh, SIRT5 block)
C[C@H](CO)N1C[C@H](C)[C@H](CN(C)C)Oc2cc(-c3ccc(C#N)cc3)ccc2S1(=O)=O	none (no result: CaV13 FRET inh)
COc1ccc(-c2ccccc2[C@H]2[C@@H](C#N)N(C(=O)C3CC3)[C@@H]2CO)cc1	none (no result: CaV13 FRET inh)
COc1ccc(N2C3=C(C(=O)CC(C)(C)C3)C(c3ccccc3OC)C3=C2CC(C)(C)CC3=O)cc1	none
C[C@@H]1CN([C@H](C)CO)S(=O)(=O)c2ccc(C#Cc3ccc(F)cc3)cc2O[C@H]1CN(C)C(=O)NC1CCCCC1	SIRT5 block 18.1 (no result: CaV13 FRET inh)
CC(=O)C1=C(O)C(=O)N(CCc2ccccc2)C1c1ccccc1[N+](=O)[O-] (configuration not stated)	DENV2 CPE rescue 30.5
CCCNC(=O)N1[C@@H]2CN(C(=O)C3CC3)c3ccccc3[C@@H]2[C@@H]1CO	none (no result: CaV13 FRET inh)
CCOC(=O)C1(Cc2ccccc2)CCCN(C2CCN(C(C)=O)CC2)C1 (configuration not stated)	SIRT5 block 23
C[C@H]1CN([C@@H](C)CO)C(=O)c2cccc(NC(=O)CCCCCC(=O)Nc3ccccc3N)c2O[C@@H]1CN(C)Cc1ccc(Oc2ccccc2)cc1	SIRT5 block 24 (no result: CaV13 FRET inh)
Cc1onc(-c2ccccc2)c1C(=O)c1c[nH]c(C(=O)NCc2ccncc2)c1	none
COc1ccc(-[n+]2c(C)cc(/C=C3\Sc4ccccc4N3C)cc2C)cc1	CaV13 FRET inh 34, SIRT5 block 26
O=C(Nc1nc(-c2ccc([N+](=O)[O-])cc2)cs1)C1=COCCO1	DENV2 CPE rescue 42
COc1ccc(S(=O)(=O)N(C)C[C@H]2Oc3ccc(NC(=O)CCCN(C)C)cc3CC(=O)N([C@H](C)CO)C[C@H]2C)cc1	DENV2 CPE rescue 29 (no result: CaV13 FRET inh, SIRT5 block)
COCC#Cc1cnc2c(c1)C(=O)N([C@H](C)CO)C[C@@H](C)[C@H](CN(C)C(=O)Cc1ccccc1)O2	SIRT5 block 31 (no result: CaV13 FRET inh)
COC(=O)c1ccc(=O)c2nc3/c(=C/O)c(O)cc(=O)c3[nH]c12	DENV2 CPE rescue 42, SIRT5 block 20 (no result: CaV13 FRET inh)
COc1ccc(NS(=O)(=O)c2cc([N+](=O)[O-])ccc2N/N=C/c2c(C)[nH]c3ccccc23)cc1	none
COc1ccccc1NC(=O)N1CCCCN2[C@H](C1)[C@@H](c1ccc(C#CC3CCCC3)cc1)[C@@H]2CO	SIRT5 block 16 (no result: CaV13 FRET inh)
C[C@@H]1CCCCO[C@@H](CN(C)C(=O)Nc2ccc(F)cc2)[C@H](C)CN([C@@H](C)CO)C(=O)c2cc(NC(=O)C3CCCCC3)ccc2O1	none (no result: CaV13 FRET inh)
COc1ccc(C#Cc2ccc([C@@H]3[C@H](CO)N4CCCCN(C(=O)Nc5ccc(F)cc5)C[C@@H]34)cc2)cc1	none (no result: CaV13 FRET inh)
CNC[C@H]1Oc2ccc(NC(=O)NC(C)C)cc2C(=O)N([C@@H](C)CO)C[C@@H]1C	DENV2 CPE rescue 28 (no result: CaV13 FRET inh)
Cc1cc(-c2nn(-c3ccccc3F)cc2CNCCc2cnc[nH]2)c(C)s1	MLL AF4-AF9 inh 29.4
Cc1cc2nc(CSc3ccccc3)cc(=O)n2[nH]1	SIRT5 block 29.2
c1ccc(COc2cccc(-c3cc4nc(NCCc5ccncc5)ccn4n3)c2)cc1	SIRT5 block 19
C[C@H](CO)N1C[C@H](C)[C@H](CN(C)S(C)(=O)=O)Oc2ccc(NS(C)(=O)=O)cc2C1=O	none (no result: CaV13 FRET inh)
Cn1nc(C(=O)NNC(=O)c2cccc(Cl)c2)ccc1=O	none (no result: SIRT5 block)
CC(/C=C1\SC(=S)N(c2ccc(C(=O)O)cc2)C1=O)=C\c1ccccc1	SIRT5 block 34
O=C(O)c1ccc[n+](Cc2ccc([N+](=O)[O-])cc2)c1	none
C[C@H](CO)N1C[C@H](C)[C@@H](CN(C)C(=O)OCc2ccccc2)OCc2cnnn2CCCC1=O	none (no result: CaV13 FRET inh)
C[C@H]1CN([C@@H](C)CO)S(=O)(=O)c2ccc(C#CC(C)(C)O)cc2O[C@@H]1CN(C)Cc1ccc(-c2ccccc2)cc1	SIRT5 block 20 (no result: CaV13 FRET inh)
COc1ccccc1C(=O)N1C[C@H]2[C@@H](c3ccccc31)[C@@H](CO)N2Cc1ccc(F)cc1	SIRT5 block 16.3 (no result: CaV13 FRET inh)
C[C@H](CO)N1C[C@H](C)[C@H](CN(C)S(C)(=O)=O)Oc2c(NC(=O)c3nc4ccccc4s3)cccc2C1=O	S100A4 inh HTS inconclusive (no result: CaV13 FRET inh)
CC(C)c1ccc(NC(=O)N2CCc3ccccc3C2)cc1	none
O=S(=O)(N[C@@H]1CC[C@@H](CCn2cc(Cc3ccccc3)nn2)O[C@H]1CO)c1ccccc1F	SIRT5 block 19.8 (no result: CaV13 FRET inh)
COc1ccccc1NC(=O)N1CCCCN2[C@H](CO)[C@H](c3ccc(-c4cccc(C#N)c4)cc3)[C@@H]2C1	none (no result: CaV13 FRET inh)
COCCOC(=O)N1C(=O)[C@@]2(c3ccccc31)[C@H](C(=O)Nc1nc3ccccc3s1)[C@H]1C(=O)O[C@H](c3ccccc3)[C@H](c3ccccc3)N1[C@@H]2c1ccc(OCCO)cc1	none (no result: CaV13 FRET inh)
O=C(C[C@@H]1C[C@@H]2c3cc(NC(=O)Cc4ccncc4)ccc3O[C@@H]2[C@@H](CO)O1)NCc1cccnc1	none (no result: CaV13 FRET inh)
CC(C)NC(=O)N1[C@H](CO)[C@@H](c2ccccc2)C12CN(C(=O)CN(C)C)C2	none (no result: CaV13 FRET inh)
O=C(C[C@@H]1C[C@@H]2c3cc(NC(=O)C4CCC4)ccc3O[C@@H]2[C@@H](CO)O1)NCC(F)(F)F	none (no result: CaV13 FRET inh)
C[C@H](CO)N1C[C@H](C)[C@@H](CN(C)Cc2ccc(Oc3ccccc3)cc2)Oc2ccc(NC(=O)C3CC3)cc2C1=O	SIRT5 block 18 (no result: CaV13 FRET inh)
COc1ccc(-c2cc(-c3ccccc3)c(C#N)c(SCC(=O)O)n2)cc1	none
CC12CCC(=O)N1C(C(=O)Nc1nc(-c3ccccc3)cs1)CS2 (configuration not stated)	DENV2 CPE rescue 29
CO[C@@H](CN(C)S(=O)(=O)c1ccc(F)cc1)[C@@H](C)CN([C@@H](C)CO)S(=O)(=O)c1cccc(Cl)c1	none (no result: CaV13 FRET inh, SIRT5 block)
